Experimental data reported in ChEMBL document CHEMBL1765020, “Synthesis and structure-affinity relationships of novel dibenzylideneacetone derivatives as probes for β-amyloid plaques” (J Med Chem, 2011).

Assays:
Kidney [1] = experiment: Biodistribution in ddY mouse kidney at 1 uCi/100 uL, iv after 30 mins by gamma counting; assay type: ADME, organism-based; settings: in vivo, 0.5 h
Kidney [2] = experiment: Biodistribution in ddY mouse kidney at 1 uCi/100 uL, iv after 120 mins by gamma counting; assay type: ADME, organism-based; settings: in vivo, 2 h
Summary of the method: (§1)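 Normal female ddY mice (5 weeks, about 20 g; n = 4 per group) received radiotracer iv. Organs were removed and weighed at 2–120 min and counted in a γ-counter. Percent dose per gram of wet tissue was calculated against diluted aliquots of the injected material and reported as mean ± SD.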

Blood [3] = experiment: Biodistribution in ddY mouse blood at 1 uCi/100 uL, iv after 30 mins by gamma counting; assay type: ADME, organism-based; settings: in vivo, 0.5 h; summary of the method: as §1
Liver [4] = experiment: Biodistribution in ddY mouse liver at 1 uCi/100 uL, iv after 60 mins by gamma counting; assay type: ADME, organism-based; settings: in vivo, 1 h
Heart [5] = experiment: Biodistribution in ddY mouse heart at 1 uCi/100 uL, iv after 120 mins by gamma counting; assay type: ADME, organism-based; settings: in vivo, 2 h; summary of the method: as §1
Spleen [6] = experiment: Biodistribution in ddY mouse spleen at 1 uCi/100 uL, iv after 15 mins by gamma counting; assay type: ADME, organism-based; settings: in vivo, 0.25 h
Stomach [7] = experiment: Biodistribution in ddY mouse stomach at 1 uCi/100 uL, iv after 2 mins by gamma counting; assay type: ADME, organism-based; settings: in vivo
Blood [8] = experiment: Biodistribution in ddY mouse blood at 1 uCi/100 uL, iv after 60 mins by gamma counting; assay type: ADME, organism-based; settings: in vivo, 1 h; summary of the method: as §1
Lung [9] = experiment: Biodistribution in ddY mouse lung at 1 uCi/100 uL, iv after 30 mins by gamma counting; assay type: ADME, organism-based; settings: in vivo, 0.5 h
Liver [10] = experiment: Biodistribution in ddY mouse liver at 1 uCi/100 uL, iv after 30 mins by gamma counting; assay type: ADME, organism-based; settings: in vivo, 0.5 h
Blood [11] = experiment: Biodistribution in ddY mouse blood at 1 uCi/100 uL, iv after 2 mins by gamma counting; assay type: ADME, organism-based; settings: in vivo; summary of the method: as §1
Spleen [12] = experiment: Biodistribution in ddY mouse spleen at 1 uCi/100 uL, iv after 30 mins by gamma counting; assay type: ADME, organism-based; settings: in vivo, 0.5 h
Intestine [13] = experiment: Biodistribution in ddY mouse intestine at 1 uCi/100 uL, iv after 60 mins by gamma counting; assay type: ADME, organism-based; settings: in vivo, 1 h; summary of the method: as §1
Thyroid gland [14] = experiment: Biodistribution in ddY mouse thyroid at 1 uCi/100 uL, iv after 60 mins by gamma counting; assay type: ADME, organism-based; settings: in vivo, 1 h
Thyroid gland [15] = experiment: Biodistribution in ddY mouse thyroid at 1 uCi/100 uL, iv after 120 mins by gamma counting; assay type: ADME, organism-based; settings: in vivo, 2 h
Liver [16] = experiment: Biodistribution in ddY mouse liver at 1 uCi/100 uL, iv after 120 mins by gamma counting; assay type: ADME, organism-based; settings: in vivo, 2 h
Brain [17] = experiment: Biodistribution in ddY mouse brain at 1 uCi/100 uL, iv after 2 mins by gamma counting; assay type: ADME, organism-based; settings: in vivo; summary of the method: as §1
Kidney [18] = experiment: Biodistribution in ddY mouse kidney at 1 uCi/100 uL, iv after 2 mins by gamma counting; assay type: ADME, organism-based; settings: in vivo; summary of the method: as §1
Stomach [19] = experiment: Biodistribution in ddY mouse stomach at 1 uCi/100 uL, iv after 60 mins by gamma counting; assay type: ADME, organism-based; settings: in vivo, 1 h
Kidney [20] = experiment: Biodistribution in ddY mouse kidney at 1 uCi/100 uL, iv after 15 mins by gamma counting; assay type: ADME, organism-based; settings: in vivo, 0.25 h; summary of the method: as §1
Heart [21] = experiment: Biodistribution in ddY mouse heart at 1 uCi/100 uL, iv after 60 mins by gamma counting; assay type: ADME, organism-based; settings: in vivo, 1 h; summary of the method: as §1
Brain [22] = experiment: Biodistribution in ddY mouse brain at 1 uCi/100 uL, iv after 60 mins by gamma counting; assay type: ADME, organism-based; settings: in vivo, 1 h; summary of the method: as §1
Spleen [23] = experiment: Biodistribution in ddY mouse spleen at 1 uCi/100 uL, iv after 60 mins by gamma counting; assay type: ADME, organism-based; settings: in vivo, 1 h
Brain [24] = experiment: Biodistribution in ddY mouse brain at 1 uCi/100 uL, iv after 30 mins by gamma counting; assay type: ADME, organism-based; settings: in vivo, 0.5 h; summary of the method: as §1
Intestine [25] = experiment: Biodistribution in ddY mouse intestine at 1 uCi/100 uL, iv after 120 mins by gamma counting; assay type: ADME, organism-based; settings: in vivo, 2 h; summary of the method: as §1
Stomach [26] = experiment: Biodistribution in ddY mouse stomach at 1 uCi/100 uL, iv after 120 mins by gamma counting; assay type: ADME, organism-based; settings: in vivo, 2 h
Intestine [27] = experiment: Biodistribution in ddY mouse intestine at 1 uCi/100 uL, iv after 15 mins by gamma counting; assay type: ADME, organism-based; settings: in vivo, 0.25 h; summary of the method: as §1
Intestine [28] = experiment: Biodistribution in ddY mouse intestine at 1 uCi/100 uL, iv after 2 mins by gamma counting; assay type: ADME, organism-based; settings: in vivo; summary of the method: as §1
Brain [29] = experiment: Biodistribution in ddY mouse brain at 1 uCi/100 uL, iv after 15 mins by gamma counting; assay type: ADME, organism-based; settings: in vivo, 0.25 h; summary of the method: as §1
Heart [30] = experiment: Biodistribution in ddY mouse heart at 1 uCi/100 uL, iv after 30 mins by gamma counting; assay type: ADME, organism-based; settings: in vivo, 0.5 h; summary of the method: as §1
Stomach [31] = experiment: Biodistribution in ddY mouse stomach at 1 uCi/100 uL, iv after 30 mins by gamma counting; assay type: ADME, organism-based; settings: in vivo, 0.5 h
Brain [32] = experiment: Ratio of drug uptake in ddY mouse brain at 1 uCi/100 uL, iv after 2 mins to drug uptake in ddY mouse brain at 1 uCi/100 uL, iv after 60 mins; assay type: ADME, organism-based; settings: in vivo
Summary of the method: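 Normal female ddY mice (5 weeks) received the radiotracer iv, and brain uptake (% ID/g, n = 4) was measured by gamma counting at 2 and 60 min. The index is brain uptake at 2 min divided by brain uptake at 60 min.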

Thyroid gland [33] = experiment: Biodistribution in ddY mouse thyroid at 1 uCi/100 uL, iv after 30 mins by gamma counting; assay type: ADME, organism-based; settings: in vivo, 0.5 h
[34] = Partition coefficient, log D of the compound; assay type: physicochemical; settings: octanol/water
Summary of the method: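 Radiotracer partitioned between n-octanol and PBS: vortexed 3 min at room temperature, centrifuged 5 min at 3000 rpm. Weighed samples of the octanol (100 μL) and buffer (500 μL) layers were counted. log D is the log of the ratio of counts per gram, octanol versus PBS.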

Stomach [35] = experiment: Biodistribution in ddY mouse stomach at 1 uCi/100 uL, iv after 15 mins by gamma counting; assay type: ADME, organism-based; settings: in vivo, 0.25 h
Thyroid gland [36] = experiment: Biodistribution in ddY mouse thyroid at 1 uCi/100 uL, iv after 2 mins by gamma counting; assay type: ADME, organism-based; settings: in vivo
Thyroid gland [37] = experiment: Biodistribution in ddY mouse thyroid at 1 uCi/100 uL, iv after 15 mins by gamma counting; assay type: ADME, organism-based; settings: in vivo, 0.25 h
Brain [38] = experiment: Biodistribution in ddY mouse brain at 1 uCi/100 uL, iv after 120 mins by gamma counting; assay type: ADME, organism-based; settings: in vivo, 2 h; summary of the method: as §1
Liver [39] = experiment: Biodistribution in ddY mouse liver at 1 uCi/100 uL, iv after 15 mins by gamma counting; assay type: ADME, organism-based; settings: in vivo, 0.25 h
Kidney [40] = experiment: Biodistribution in ddY mouse kidney at 1 uCi/100 uL, iv after 60 mins by gamma counting; assay type: ADME, organism-based; settings: in vivo, 1 h
Spleen [41] = experiment: Biodistribution in ddY mouse spleen at 1 uCi/100 uL, iv after 120 mins by gamma counting; assay type: ADME, organism-based; settings: in vivo, 2 h
Blood [42] = experiment: Biodistribution in ddY mouse blood at 1 uCi/100 uL, iv after 120 mins by gamma counting; assay type: ADME, organism-based; settings: in vivo, 2 h; summary of the method: as §1
Intestine [43] = experiment: Biodistribution in ddY mouse intestine at 1 uCi/100 uL, iv after 30 mins by gamma counting; assay type: ADME, organism-based; settings: in vivo, 0.5 h; summary of the method: as §1
Lung [44] = experiment: Biodistribution in ddY mouse lung at 1 uCi/100 uL, iv after 120 mins by gamma counting; assay type: ADME, organism-based; settings: in vivo, 2 h
Lung [45] = experiment: Biodistribution in ddY mouse lung at 1 uCi/100 uL, iv after 60 mins by gamma counting; assay type: ADME, organism-based; settings: in vivo, 1 h
Liver [46] = experiment: Biodistribution in ddY mouse liver at 1 uCi/100 uL, iv after 2 mins by gamma counting; assay type: ADME, organism-based; settings: in vivo
Lung [47] = experiment: Biodistribution in ddY mouse lung at 1 uCi/100 uL, iv after 2 mins by gamma counting; assay type: ADME, organism-based; settings: in vivo
Blood [48] = experiment: Biodistribution in ddY mouse blood at 1 uCi/100 uL, iv after 15 mins by gamma counting; assay type: ADME, organism-based; settings: in vivo, 0.25 h; summary of the method: as §1
Lung [49] = experiment: Biodistribution in ddY mouse lung at 1 uCi/100 uL, iv after 15 mins by gamma counting; assay type: ADME, organism-based; settings: in vivo, 0.25 h
Heart [50] = experiment: Biodistribution in ddY mouse heart at 1 uCi/100 uL, iv after 2 mins by gamma counting; assay type: ADME, organism-based; settings: in vivo; summary of the method: as §1
Spleen [51] = experiment: Biodistribution in ddY mouse spleen at 1 uCi/100 uL, iv after 2 mins by gamma counting; assay type: ADME, organism-based; settings: in vivo
Heart [52] = experiment: Biodistribution in ddY mouse heart at 1 uCi/100 uL, iv after 15 mins by gamma counting; assay type: ADME, organism-based; settings: in vivo, 0.25 h; summary of the method: as §1

Drug uptake (Kidney [1]): 16.31 % ID/g | Drug uptake (Kidney [2]): 9.52 % ID/g | Drug uptake (Blood [3]): 4.12 % ID/g | Drug uptake (Liver [4]): 16.43 % ID/g | Drug uptake (Heart [5]): 1.11 % ID/g | Drug uptake (Spleen [6]): 2.02 % ID/g | Drug uptake (Stomach [7]): 1.37 % ID/organ | Drug uptake (Blood [8]): 1.72 % ID/g | Drug uptake (Lung [9]): 4.81 % ID/g | Drug uptake (Liver [10]): 24.17 % ID/g | Drug uptake (Blood [11]): 3.89 % ID/g | Drug uptake (Spleen [12]): 1.79 % ID/g | Drug uptake (Intestine [13]): 25.97 % ID/g | Drug uptake (Thyroid gland [14]): 14.14 % ID/g | Drug uptake (Thyroid gland [15]): 21.98 % ID/g | Drug uptake (Liver [16]): 17.57 % ID/g | Drug uptake (Brain [17]): 4.56 % ID/g | Drug uptake (Kidney [18]): 11.2 % ID/g | Drug uptake (Stomach [19]): 2.12 % ID/organ | Drug uptake (Kidney [20]): 22.81 % ID/g | Drug uptake (Heart [21]): 0.83 % ID/g | Drug uptake (Brain [22]): 0.54 % ID/g | Drug uptake (Spleen [23]): 0.8 % ID/g | Drug uptake (Brain [24]): 1.36 % ID/g | Drug uptake (Intestine [25]): 25.7 % ID/g | Drug uptake (Stomach [26]): 3.07 % ID/organ | Drug uptake (Intestine [27]): 6.9 % ID/g | Drug uptake (Intestine [28]): 2.27 % ID/g | Drug uptake (Brain [29]): 2.37 % ID/g | Drug uptake (Heart [30]): 2.01 % ID/g | Drug uptake (Stomach [31]): 3.12 % ID/organ | Ratio (Brain [32]): 8.44 | Drug uptake (Thyroid gland [33]): 11.49 % ID/g | logD [34]: 3.26 | Drug uptake (Stomach [35]): 3.1 % ID/organ | Drug uptake (Thyroid gland [36]): 8.64 % ID/g | Drug uptake (Thyroid gland [37]): 8.39 % ID/g | Drug uptake (Brain [38]): 0.4 % ID/g | Drug uptake (Liver [39]): 29.08 % ID/g | Drug uptake (Kidney [40]): 9 % ID/g | Drug uptake (Spleen [41]): 1.13 % ID/g | Drug uptake (Blood [42]): 2.52 % ID/g | Drug uptake (Intestine [43]): 10.85 % ID/g | Drug uptake (Lung [44]): 2.82 % ID/g | Drug uptake (Lung [45]): 2.43 % ID/g | Drug uptake (Liver [46]): 16.98 % ID/g | Drug uptake (Lung [47]): 9.25 % ID/g | Drug uptake (Blood [48]): 4.93 % ID/g | Drug uptake (Lung [49]): 6.06 % ID/g | Drug uptake (Heart [50]): 7.06 % ID/g | Drug uptake (Spleen [51]): 2.8 % ID/g | Drug uptake (Heart [52]): 3.45 % ID/g
SMILES: Nc1ccc(/C=C/C(=O)/C=C/c2ccc([125I])cc2)cc1
